Drawing on ChEMBL document CHEMBL1141302, “Anti-Helicobacter pylori and thrombin inhibitory components from Chinese dragon's blood, Dracaena cochinchinensis” (J Nat Prod, 2007), this text covers MIC and IC50 for 24 compounds.

In brackets after ≈: the same amount, converted by molar mass.

Chain of Dipeptidyl peptidase 4 (P27487 whole entry): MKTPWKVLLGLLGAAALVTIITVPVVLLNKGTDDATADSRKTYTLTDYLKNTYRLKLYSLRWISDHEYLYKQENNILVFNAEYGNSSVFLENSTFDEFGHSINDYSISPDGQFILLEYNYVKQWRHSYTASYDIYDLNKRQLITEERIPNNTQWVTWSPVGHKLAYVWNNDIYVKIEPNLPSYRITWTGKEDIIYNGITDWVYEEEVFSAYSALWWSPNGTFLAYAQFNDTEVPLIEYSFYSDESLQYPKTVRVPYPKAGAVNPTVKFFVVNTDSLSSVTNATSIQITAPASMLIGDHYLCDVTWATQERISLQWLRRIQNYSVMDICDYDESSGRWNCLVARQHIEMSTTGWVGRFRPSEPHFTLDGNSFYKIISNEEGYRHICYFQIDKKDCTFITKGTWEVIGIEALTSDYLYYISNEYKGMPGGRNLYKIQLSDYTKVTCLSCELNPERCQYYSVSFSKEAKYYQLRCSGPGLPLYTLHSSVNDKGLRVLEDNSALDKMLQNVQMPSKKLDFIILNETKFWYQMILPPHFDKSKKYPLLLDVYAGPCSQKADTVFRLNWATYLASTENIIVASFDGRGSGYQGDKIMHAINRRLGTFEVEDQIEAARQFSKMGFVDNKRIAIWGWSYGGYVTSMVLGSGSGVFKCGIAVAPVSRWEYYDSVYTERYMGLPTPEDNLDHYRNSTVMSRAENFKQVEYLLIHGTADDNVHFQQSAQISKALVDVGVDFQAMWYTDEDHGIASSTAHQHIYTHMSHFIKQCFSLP

The first assay has as its system Helicobacter pylori. Put plainly: Antibacterial activity against Helicobacter pylori ATCC 43504 by agar dilution method. Type of assay: functional. Put shortly:
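Mueller-Hinton agar plates with 7% lysed sheep blood and 2-fold serial dilutions of compound; spots of 5 µL bacterial suspension (10^7 cfu/mL) by multipoint inoculator; 37°C for 3 days, microaerobic (5% O2, 10% CO2, 85% N2, 98% humidity). MIC read as lowest inhibitory concentration; drug-free and DMSO-dilution plates as negative controls.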
The compound `COc1cc(O)c(C(CCc2ccc(O)cc2OC)c2ccc(O)cc2)cc1CCC(=O)c1ccc(O)cc1` (stereo not given) came in with a minimal inhibitory concentration (MIC) of 60.6 µM (≈ 32 µg/mL).
Still for that read-out and setting: the same measure for `Cc1c(O)ccc2c1O[C@H](c1ccc(O)cc1)CC2`: 31.3 µM (≈ 8.02 µg/mL).
As to `COc1cc(O)c2c(c1C)O[C@H](c1ccc(O)cc1)CC2`, the minimal inhibitory concentration (MIC) came to 55.9 µM (≈ 16 µg/mL).
The same measure, in the same setting: for `COc1ccc([C@@H]2CCc3ccc(O)cc3O2)cc1` the value was 250 µM (≈ 64.1 µg/mL); for `O=C(CCc1ccc(O)cc1O)c1ccc(O)cc1`, 248 µM (≈ 64.1 µg/mL).
The compound `COc1cc(O)ccc1C(=O)/C=C/c1ccc(O)cc1` had an MIC of 118 µM (≈ 32 µg/mL).
Still for that read-out and setting: for `COc1cc(O)ccc1CCC(=O)c1ccc(O)cc1` the value was 235 µM (≈ 64.1 µg/mL); for `COc1ccc(CCC(=O)c2ccc(O)cc2)c(OC)c1`, 224 µM (≈ 64.1 µg/mL); for `COc1cc(O)ccc1CCC(c1ccc(O)cc1)c1cc2c(c(C)c1O)O[C@@H](c1ccc(O)cc1)CC2` (stereo not given in full), 62.5 µM (≈ 32 µg/mL).
The same measure, in the same setting: the same measure for `COc1ccc2c(c1C)O[C@@H](c1ccc(O)cc1)CC2`: 59.3 µM (≈ 16 µg/mL); for `COc1c(O)ccc2c1OCC(Cc1ccc(O)cc1)C2` (stereo not given): 55.9 µM (≈ 16 µg/mL).
On the same count and under the same terms, for `COc1cc(O)cc(O)c1CCC(=O)c1ccc(O)cc1` the value was 111 µM (≈ 32 µg/mL); for `COc1cc(O)cc(OC)c1CCC(=O)c1ccc(O)cc1`, 212 µM (≈ 64.1 µg/mL).
Turning to `CC1(C)S[C@@H]2[C@H](NC(=O)[C@H](N)c3ccc(O)cc3)C(=O)N2[C@H]1C(=O)O` [AMOXICILLIN], 0.08 µM (≈ 0.0292 µg/mL) was the least that counted as inhibitory (MIC).
Still for that read-out and setting: the same measure for `COc1ccc(C(CCc2ccc(O)cc2OC)c2c(OC)cc(/C=C/c3ccc(O)cc3)cc2OC)cc1` (stereo not given) [COCHINCHINENENE A]: 60.8 µM (≈ 32 µg/mL).
Still for that read-out and setting: for `COc1ccc(C(CCc2ccc(O)cc2OC)c2c(O)cc(OC)cc2/C=C/c2ccc(O)cc2)cc1` (stereo not given) [COCHINCHINENENE B] the value was 62.5 µM (≈ 32 µg/mL).
The same measure, in the same setting: for `COc1cc(O)ccc1CCC(c1ccc(O)cc1)c1c(/C=C/c2ccc(O)cc2)cc(O)cc1OC` (stereo not given) [COCHINCHINENENE C] the value was 64.3 µM (≈ 32.1 µg/mL); for `COc1cc(O)ccc1CCC(c1ccc(O)cc1)c1c(O)cc(O)cc1/C=C/c1ccc(O)cc1` (stereo not given) [COCHINCHINENENE D], 66.1 µM (≈ 32 µg/mL).
`COc1cc(OC)c(C(CCc2ccc(O)cc2OC)c2ccc(O)cc2)cc1CCC(=O)c1ccc(O)cc1` (stereo not given) [COCHINCHINENIN B] registered a minimum inhibitory concentration (MIC) of 29.5 µM (≈ 16 µg/mL).
Same read-out and setting: for `COc1ccc(C(CCc2ccc(O)cc2OC)c2cc(CCC(=O)c3ccc(O)cc3)c(OC)cc2O)cc1` (stereo not given) [COCHINCHINENIN C] the value was 29.5 µM (≈ 16 µg/mL); for `COC1=CC(=O)C=C(OC)C1(O)CCC(=O)c1ccc(O)cc1` [COCHINCHINENONE], 201 µM (≈ 64.1 µg/mL).
The compound `Cc1ncc([N+](=O)[O-])n1CCO` [METRONIDAZOLE] returned an MIC of 748 µM (≈ 128 µg/mL).
Same read-out and setting: for `COc1ccc(/C=C/c2cc(O)cc(O)c2)cc1` [RESVERATROL 4'-METHYL ETHER] the value was 264 µM (≈ 64.1 µg/mL).
On the same count and under the same terms, the same measure for `Oc1ccc(/C=C/c2cc(O)cc(O)c2)cc1` [RESVERATROL]: 281 µM (≈ 64.1 µg/mL).

The target of another assay is Dipeptidyl peptidase 4 (Homo sapiens, UniProt P27487). In words: Inhibition of human recombinant DPP4. Put shortly:
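Recombinant human DPP-IV, expressed and purified in-house, at 0.01 nM in 100 mM Hepes pH 7.5 with 10 µM Ala-Pro-AMC substrate and 2% DMSO.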
As for `COc1cc(O)c(C(CCc2ccc(O)cc2OC)c2ccc(O)cc2)cc1CCC(=O)c1ccc(O)cc1` (stereo not given), the IC50 was above 36.9 µM.
The same measure, in the same setting: the same measure for `COc1cc(O)ccc1CCC(c1ccc(O)cc1)c1cc2c(c(C)c1O)O[C@@H](c1ccc(O)cc1)CC2` (stereo not given in full): above 39.1 µM; for `COc1ccc(C(CCc2ccc(O)cc2OC)c2c(OC)cc(/C=C/c3ccc(O)cc3)cc2OC)cc1` (stereo not given) [COCHINCHINENENE A]: above 36.9 µM; for `COc1ccc(C(CCc2ccc(O)cc2OC)c2c(O)cc(OC)cc2/C=C/c2ccc(O)cc2)cc1` (stereo not given) [COCHINCHINENENE B]: above 39.1 µM.
On the same count and under the same terms, the same measure for `COc1cc(O)ccc1CCC(c1ccc(O)cc1)c1c(/C=C/c2ccc(O)cc2)cc(O)cc1OC` (stereo not given) [COCHINCHINENENE C]: above 40.2 µM.
Still for that read-out and setting: for `COc1cc(O)ccc1CCC(c1ccc(O)cc1)c1c(O)cc(O)cc1/C=C/c1ccc(O)cc1` (stereo not given) [COCHINCHINENENE D] the value was above 41.3 µM; for `COc1cc(OC)c(C(CCc2ccc(O)cc2OC)c2ccc(O)cc2)cc1CCC(=O)c1ccc(O)cc1` (stereo not given) [COCHINCHINENIN B], above 36.9 µM; for `COc1ccc(C(CCc2ccc(O)cc2OC)c2cc(CCC(=O)c3ccc(O)cc3)c(OC)cc2O)cc1` (stereo not given) [COCHINCHINENIN C], above 36.9 µM.

The target of a further assay is Prothrombin (Homo sapiens, UniProt P00734). In words: Inhibition of human thrombin.
Take `COc1cc(O)c(C(CCc2ccc(O)cc2OC)c2ccc(O)cc2)cc1CCC(=O)c1ccc(O)cc1` (stereo not given): the IC50 stood at 26.3 µM.
Take `COc1cc(O)ccc1CCC(c1ccc(O)cc1)c1cc2c(c(C)c1O)O[C@@H](c1ccc(O)cc1)CC2` (stereo not given in full): 21.5 µM corresponded to half-maximal inhibition (IC50).
The same measure, in the same setting: the same measure for `COc1ccc(C(CCc2ccc(O)cc2OC)c2c(OC)cc(/C=C/c3ccc(O)cc3)cc2OC)cc1` (stereo not given) [COCHINCHINENENE A]: above 9.5 µM; for `COc1ccc(C(CCc2ccc(O)cc2OC)c2c(O)cc(OC)cc2/C=C/c2ccc(O)cc2)cc1` (stereo not given) [COCHINCHINENENE B]: 17.8 µM.
Same read-out and setting: for `COc1cc(O)ccc1CCC(c1ccc(O)cc1)c1c(/C=C/c2ccc(O)cc2)cc(O)cc1OC` (stereo not given) [COCHINCHINENENE C] the value was 26.7 µM.
Same read-out and setting: the same measure for `COc1cc(O)ccc1CCC(c1ccc(O)cc1)c1c(O)cc(O)cc1/C=C/c1ccc(O)cc1` (stereo not given) [COCHINCHINENENE D]: above 41.3 µM; for `COc1cc(OC)c(C(CCc2ccc(O)cc2OC)c2ccc(O)cc2)cc1CCC(=O)c1ccc(O)cc1` (stereo not given) [COCHINCHINENIN B]: 12.3 µM.
The compound `COc1ccc(C(CCc2ccc(O)cc2OC)c2cc(CCC(=O)c3ccc(O)cc3)c(OC)cc2O)cc1` (stereo not given) [COCHINCHINENIN C] came in with an IC50 above 9.2 µM.
